Measurements published in ChEMBL document CHEMBL1139900, “Synthesis and SAR studies of a novel class of S1P1 receptor antagonists” (Bioorg Med Chem, 2007).

How the values were obtained:
Assay type in all cases: functional, cell-based
[1] = biological target: T1, Sphingosine 1-phosphate receptor 1 (Homo sapiens, UniProt P21453); test: Antagonist activity at human S1P1 receptor expressed in CHO cell membrane by cAMP assay
Method in brief: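 CHO cells stably expressing human S1P1, kept in selection medium with 125 nM methotrexate, seeded at 4 × 10⁵ cells/well and grown overnight. Serum was removed, cells preincubated 5 min with 1 mM IBMX, then stimulated 15 min with 30 µM forskolin ± 100 nM S1P plus test compound at various concentrations, with IBMX kept present. Cells were lysed in 1% Triton X-100; cAMP read by competitive kit assay (n = 3).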

[2] = biological target: Sphingosine 1-phosphate receptor 2 (Homo sapiens, UniProt O95136); test: Antagonist activity at human S1P2 receptor expressed in CHO cell membrane by FLIPR assay
Method in brief: (§1)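 Stably transfected CHO cells in HAM medium with 10% dialyzed FBS, seeded at 5 × 10⁴ cells/mL and grown 2 days. Buffer: HBSS without phenol red, 20 mM Hepes, 2.5 mM probenecid, pH 7.4. Loaded 45–60 min with 4 µM Fluo3-AM plus 0.04% pluronic acid, then washed. Serially diluted compound added for 10 min before S1P injection; calcium fluorescence read on FLIPR.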

[3] = biological target: T1, Sphingosine 1-phosphate receptor 1; test: Antagonist activity at human S1P1 receptor expressed in CHO cell membrane by FLIPR assay; method in brief: as §1
[4] = biological target: Sphingosine 1-phosphate receptor 4 (Homo sapiens, UniProt O95977); test: Antagonist activity at human S1P4 receptor expressed in CHO cell membrane by FLIPR assay
Method in brief: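 S1P4-expressing cells in HAM medium with 10% dialyzed FBS, seeded at 1 × 10⁵ cells/mL and grown 2 days. Buffer: HBSS without phenol red, 20 mM Hepes, 2.5 mM probenecid, pH 7.4. Fluo3-AM (4 µM, with 0.04% pluronic acid) loading for 45–60 min, then washed. Serially diluted compound given 10 min before S1P injection; calcium signal measured on FLIPR.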

[5] = biological target: Sphingosine 1-phosphate receptor 3 (Homo sapiens, UniProt Q99500); test: Antagonist activity at human S1P3 receptor expressed in CHO cell membrane by FLIPR assay; method in brief: as §1
Sphingosine 1-phosphate receptor 3, sequence (Q99500 whole entry): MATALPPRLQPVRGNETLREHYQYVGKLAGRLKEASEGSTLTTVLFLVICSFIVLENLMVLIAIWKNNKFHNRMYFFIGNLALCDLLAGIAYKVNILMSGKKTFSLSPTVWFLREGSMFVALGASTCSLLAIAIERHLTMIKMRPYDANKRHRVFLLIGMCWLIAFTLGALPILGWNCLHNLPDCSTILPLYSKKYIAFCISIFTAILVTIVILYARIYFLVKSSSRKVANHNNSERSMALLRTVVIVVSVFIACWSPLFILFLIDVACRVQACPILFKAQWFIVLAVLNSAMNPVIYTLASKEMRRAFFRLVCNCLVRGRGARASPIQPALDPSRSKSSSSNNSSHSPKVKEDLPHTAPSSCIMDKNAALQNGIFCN

T1 sequence (P21453 whole entry): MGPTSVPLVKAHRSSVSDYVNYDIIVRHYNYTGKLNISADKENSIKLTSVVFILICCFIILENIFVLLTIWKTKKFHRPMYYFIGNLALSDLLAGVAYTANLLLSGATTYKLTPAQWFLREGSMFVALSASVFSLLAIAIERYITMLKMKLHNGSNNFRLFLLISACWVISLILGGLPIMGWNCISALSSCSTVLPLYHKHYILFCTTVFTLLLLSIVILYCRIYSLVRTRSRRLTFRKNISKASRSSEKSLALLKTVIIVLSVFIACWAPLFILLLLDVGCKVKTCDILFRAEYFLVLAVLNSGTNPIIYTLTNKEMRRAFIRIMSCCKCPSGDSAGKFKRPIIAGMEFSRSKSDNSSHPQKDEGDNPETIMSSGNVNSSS
Sphingosine 1-phosphate receptor 2, sequence (O95136 whole entry): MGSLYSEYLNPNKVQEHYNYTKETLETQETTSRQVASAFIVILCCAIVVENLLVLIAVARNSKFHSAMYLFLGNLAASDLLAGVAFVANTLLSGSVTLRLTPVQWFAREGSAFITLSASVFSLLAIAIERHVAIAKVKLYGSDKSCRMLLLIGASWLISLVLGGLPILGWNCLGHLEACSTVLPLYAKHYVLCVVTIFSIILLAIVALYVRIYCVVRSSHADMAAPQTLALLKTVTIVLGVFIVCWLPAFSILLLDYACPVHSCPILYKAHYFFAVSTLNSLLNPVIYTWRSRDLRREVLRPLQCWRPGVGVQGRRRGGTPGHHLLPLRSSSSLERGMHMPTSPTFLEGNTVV
Sphingosine 1-phosphate receptor 4, sequence (O95977 whole entry, looked up): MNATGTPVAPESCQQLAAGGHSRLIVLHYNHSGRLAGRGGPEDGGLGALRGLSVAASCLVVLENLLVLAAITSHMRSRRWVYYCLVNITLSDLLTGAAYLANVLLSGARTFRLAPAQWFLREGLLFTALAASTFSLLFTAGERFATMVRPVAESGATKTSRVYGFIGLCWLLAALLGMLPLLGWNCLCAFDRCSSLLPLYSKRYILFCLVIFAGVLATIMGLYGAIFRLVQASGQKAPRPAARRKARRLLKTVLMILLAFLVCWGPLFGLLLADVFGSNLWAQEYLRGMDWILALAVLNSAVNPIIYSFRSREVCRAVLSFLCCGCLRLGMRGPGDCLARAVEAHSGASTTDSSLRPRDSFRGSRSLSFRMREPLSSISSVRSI

Row | IC50 [1] | Structure (SMILES) | other results
1 | > 17 µM | CCCCCCCCCCC#CC(O)c1ccccc1-c1ccc(Oc2cccc(OCC)c2)c(S(=O)(=O)O)c1 (configuration not stated) | 
2 | 1.3 µM | CCCCCCCCCCC#CC(O)c1sccc1-c1ccc(Oc2ccc(OCC)cc2)c(S(=O)(=O)O)c1 (configuration not stated) | 
3 | 0.4 µM | CCCCCCCCCCC#CC(O)c1ccccc1-c1ccc(Oc2ccc(OCC)cc2)c(S(=O)(=O)O)c1 (configuration not stated) | 
4 | 5.5 µM | CCCCCCCCCCC#CC(O)c1ccc(-c2ccc(Oc3ccc(OCC)cc3)c(S(=O)(=O)O)c2)s1 (configuration not stated) | 
5 | 8.9 µM | CCCCCCCCCCC#CC(O)c1ccccc1-c1ccc(Oc2ccccc2OCC)c(S(=O)(=O)O)c1 (configuration not stated) | 
6 | 0.19 µM | CCCCCCCCCCC#CC(O)c1ccccc1-c1ccc(Sc2ccc(OCCC)cc2)c(S(=O)(=O)O)c1 (configuration not stated) | 
7 | 4.6 µM | CCCCCCCCCCC#CC(O)c1cccc(-c2ccc(Oc3ccc(OCC)cc3)c(S(=O)(=O)O)c2)c1 (configuration not stated) | 
8 | 17 µM | CCCCCCCCCCCCCCCCCC1=NN(c2ccc(Oc3ccc(OCC)cc3)c(S(=O)(=O)O)c2)C(=O)C1 | 
9 | 0.19 µM | CCCCCCCCCCC#CC(O)c1ccccc1-c1ccc(Sc2ccc(OCCCC)cc2)c(S(=O)(=O)O)c1 (configuration not stated) | IC50 [2]: 24 µM; IC50 [3]: 1 µM; IC50 [4]: 40 µM; IC50 [5]: 13 µM
10 | > 20 µM | CCCCOc1ccc(Sc2ccc(-c3ccccc3C(O)C#CCOCCCO)cc2S(=O)(=O)O)cc1 (configuration not stated) | 
11 | > 2.4 µM | CCCCCCCCCCC#CC(O)c1ccccc1-c1ccc(Sc2ccc(OCCCCCCCC)cc2)c(S(=O)(=O)O)c1 (configuration not stated) | 

Further lines, the compound ahead of its results:

Row | Structure (SMILES) | IC50 [1] | other results
12 | CCCCOc1ccc(Sc2ccc(-c3ccccc3C(O)C#CCOCCCCCO)cc2S(=O)(=O)O)cc1 (configuration not stated) | 0.34 µM | 
13 | CCCCCCCCCCC#CC(O)c1ccccc1-c1ccc(Sc2ccc(OC)cc2)c(S(=O)(=O)O)c1 (configuration not stated) | 0.7 µM | 
14 | CCCCCCCCCCC#CC(O)c1ccccc1-c1ccc(Sc2ccc(OCC)cc2)c(S(=O)(=O)O)c1 (configuration not stated) | 0.4 µM | 
15 | CCCCOc1ccc(Sc2ccc(-c3ccccc3C(O)C#CCOCCCCCCCCCCCO)cc2S(=O)(=O)O)cc1 (configuration not stated) | 0.13 µM | 
16 | CCCCCCCCCCC#CC(C)(O)c1ccccc1-c1ccc(Sc2ccc(OCCCC)cc2)c(S(=O)(=O)O)c1 (configuration not stated) | 1 µM | 
17 | CCCCCCCCCCC#CC(O)c1ccccc1-c1ccc(Sc2ccc(OCCCCCC)cc2)c(S(=O)(=O)O)c1 (configuration not stated) | 0.52 µM | 
18 | CCCCOc1ccc(Sc2ccc(-c3ccccc3C(O)C#CCOCCCCCCCCCO)cc2S(=O)(=O)O)cc1 (configuration not stated) | 0.098 µM | 
19 | CCCCOc1ccc(Sc2ccc(-c3ccccc3C(O)C#CCOCCCCCCCO)cc2S(=O)(=O)O)cc1 (configuration not stated) | 0.031 µM | IC50 [2]: 11 µM; IC50 [3]: 0.5 µM; IC50 [4]: 6 µM; IC50 [5]: 5 µM
